The values that follow come from ChEMBL document CHEMBL3864147, “Antioxidant and anti-inflammatory neolignans from the seeds of hawthorn” (Bioorg Med Chem Lett, 2016).

Each structure is given as a SMILES string. Where only a bound is given, the exact number is not on record here.

One may read the IC50 as the midpoint of a concentration-inhibition curve. As a reminder, the inhibition is the relative decrease from the control value, in per cent.

The species entered for one series is Mus musculus. Put plainly: Cytotoxicity against mouse RAW264.7 cells assessed as effect on cell viability at 100 uM preincubated for 1 hr followed by LPS stimulation measured after 24 hrs by MTT assay. The series is classed as toxicity, cell-based. To be noted: raw264.7, 24 h. In short, it runs like this: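 RAW264.7 cells in DMEM with 10% FBS and penicillin/streptomycin at 37 °C, 5% CO2, seeded 5 × 10^5 cells/well; treated with samples (100 µM) 1 h, then LPS (100 ng/mL) 24 h. MTT (0.25 mg/mL) added for 4 h; formazan read at 540 nm; untreated cells as control.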
Background: Tetrazolium dyes change colour on reduction, which living cells bring about.

Series [1] can be described thus: Antioxidant activity assessed as DPPH radical scavenging activity incubated in dark for 30 mins. The series is classed as functional. In short, it runs like this:
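Samples (0.4 mM stock, 5–40 µL series) and DPPH (2 mM stock, 20 µL) in ethanol, made to 200 µL with ethanol; incubated 30 min in dark at 37 °C; absorbance at 517 nm. Ethanol replaced sample as blank.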
On the technique in general: The DPPH test is a chemical assay of radical scavenging.

Series [2] is described as follows: Antioxidant activity assessed as ferric ion reducing activity by measuring Fe2+ levels using fe3+-TPTZ at 3000 ug/ml after 30 mins by FRAP assay. The series is classed as functional. In short, it runs like this:
(§1)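 FRAP reagent: 300 mM acetate buffer pH 3.6, 10 mM TPTZ in 40 mM HCl, 20 mM FeCl3. Sample (3000, 1500, 750, 375 µg/mL solutions) mixed with reagent, 30 min at 37 °C, absorbance 593 nm. Values expressed as µM Fe2+ from FeSO4 calibration curve (5–450 µM).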

Series [3] in a line: Antiinflammatory activity in mouse RAW264.7 cells assessed as inhibition of LPS-induced TNFalpha production after 24 hrs by ELISA. To be noted: RAW264.7, 24 h. Format: functional, cell-based. In short, it runs like this: (§2)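 RAW264.7 cells plated at 5 × 10^5/mL, pre-treated with samples at 100, 50, 10 or 1 µM, then stimulated with LPS (100 ng/mL) for 24 h. TNF-α in the medium measured by ELISA kit per manufacturer's instructions and quantified from a standard curve; silybin as positive control.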
A general note: ELISA stands for enzyme-linked immunosorbent assay.

Series [4] in a line: Antiinflammatory activity in mouse RAW264.7 cells assessed as inhibition of LPS-induced nitric oxide production at 100 uM after 24 hrs by Griess assay relative to control. The series is classed as functional. To be noted: RAW264.7, 24 h. The method in brief:
(§3)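 RAW264.7 cells (5 × 10^5/mL) pre-treated with samples at 100, 50, 10 or 1 µM, then LPS (100 ng/mL) for 24 h. Nitrite in medium measured by mixing with equal volume Griess reagent (1% sulfanilamide in 5% H3PO4, 0.1% N-naphthyl-ethylenediamine), 10 min at 37 °C, absorbance 540 nm; quantified against NaNO2 standard curve; minocycline as positive control.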

Series [5] can be described thus: Antiinflammatory activity in mouse RAW264.7 cells assessed as inhibition of LPS-induced TNFalpha production at 10 uM after 24 hrs by ELISA relative to control. The series is classed as functional. The following applies: RAW264.7, 24 h. In short, it runs like this:
as §2

Series [6] in a line: Antiinflammatory activity in mouse RAW264.7 cells assessed as inhibition of LPS-induced nitric oxide production at 10 uM after 24 hrs by Griess assay relative to control. Format: functional. To be noted: RAW264.7, 24 h. In short, it runs like this:
as §3

The nature of series [7]: Antioxidant activity assessed as ferric ion reducing activity by measuring Fe2+ levels using fe3+-TPTZ at 1500 ug/ml after 30 mins by FRAP assay. The series is classed as functional. The method in brief: as §1
The nature of series [8]: Antiinflammatory activity in mouse RAW264.7 cells assessed as inhibition of LPS-induced nitric oxide production at 1 uM after 24 hrs by Griess assay relative to control. The series is classed as functional. The following applies: RAW264.7, 24 h. The method in brief:
as §3

The nature of series [9]: Antiinflammatory activity in mouse RAW264.7 cells assessed as inhibition of LPS-induced nitric oxide production after 24 hrs by Griess assay. The series is classed as functional, cell-based. The following applies: RAW264.7, 24 h. The method in brief:
as §3

Series [10] in a line: Antioxidant activity assessed as ferric ion reducing activity by measuring Fe2+ levels using fe3+-TPTZ at 750 ug/ml after 30 mins by FRAP assay. Format: functional. In short, it runs like this: as §1
A short description of series [11]: Antiinflammatory activity in mouse RAW264.7 cells assessed as inhibition of LPS-induced TNFalpha production at 100 uM after 24 hrs by ELISA relative to control. Format: functional. The following applies: RAW264.7, 24 h. The method in brief: as §2
The nature of series [12]: Antiinflammatory activity in mouse RAW264.7 cells assessed as inhibition of LPS-induced TNFalpha production at 50 uM after 24 hrs by ELISA relative to control. The series is classed as functional. The following applies: RAW264.7, 24 h. In short, it runs like this: as §2
The nature of series [13]: Antiinflammatory activity in mouse RAW264.7 cells assessed as inhibition of LPS-induced nitric oxide production at 50 uM after 24 hrs by Griess assay relative to control. Format: functional. To be noted: RAW264.7, 24 h. In short, it runs like this:
as §3

Series [14] is described as follows: Antiinflammatory activity in mouse RAW264.7 cells assessed as inhibition of LPS-induced TNFalpha production at 1 uM after 24 hrs by ELISA relative to control. Format: functional. The following applies: RAW264.7, 24 h. The method in brief:
as §2

A short description of series [15]: Antioxidant activity assessed as ABTS radical scavenging activity after 30 mins. Format: functional. The method in brief: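 ABTS radical generated by 7 mM ABTS plus 2.4 mM potassium persulfate, 12 h dark at room temperature, diluted in ethanol to OD 0.700 at 734 nm. Samples at several concentrations mixed with ABTS+ solution, 30 min at 37 °C, read at 734 nm; ethanol blank; percent scavenging calculated relative to blank.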

Series [16] in a line: Antioxidant activity assessed as ferric ion reducing activity by measuring Fe2+ levels using fe3+-TPTZ at 375 ug/ml after 30 mins by FRAP assay. The series is classed as functional. In short, it runs like this: as §1

In the case of `CCO[C@H](c1ccc(O[C@@H](CO)[C@@H](O)c2ccc(O)c(OC)c2)c(OC)c1)[C@H](CO)c1ccc(O)c(OC)c1`, the Activity entry was “Non-Toxic” in the series listed under Mus musculus; 135 µmol/L in series [2]; 108 µmol/L in series [7]; 65.1 µmol/L in [10]; 33.5 µmol/L in series [16]. For the same molecule, the IC50 in series [1] was 56.8 µM; in [3] it was above 100 µM; in series [9], 76.3 µM; in [15], 7.9 µM. The inhibition at 100 µM in series [4] amounted to 55.1%; in [11], 27.7%. The values for the inhibition at 10 µM in series [5] and in series [6] were -1.9% and 15.5%, respectively. Also, the inhibition at 1 µM in series [8] was found to be 3.7%; in [14], 0.4%. Moreover, the results for the inhibition at 50 µM in series [12] and in series [13] were 14.2% and 44.1%, respectively.
On to `COc1cc([C@H](O)[C@@H](CO)Oc2ccc([C@@H](O)[C@@H](CO)c3ccc(O)c(OC)c3)cc2OC)ccc1O`, for which the Activity entry was “Non-Toxic” in the series listed under Mus musculus; 132 µmol/L in series [2]; 89.9 µmol/L in [7]; 42.2 µmol/L in series [10]; 29.1 µmol/L in series [16]. Further, the IC50 in series [1] was 68.6 µM; in series [3] it was above 100 µM; in series [9], 50.5 µM; in series [15], 4.4 µM. Moreover, the inhibition at 100 µM in series [4] was 68.9%; in [11], 32.1%. For the same molecule, the inhibition at 10 µM in series [5] is 4.1%; in series [6], 14.3%. The inhibition at 1 µM in series [8] is 2.6%; in series [14], 2.2%. For the same molecule, the figures for the inhibition at 50 µM in [12] and in series [13] were 15.1% and 49.2%, respectively.
As to `COc1cc([C@H](OC)[C@@H](CO)Oc2ccc([C@@H](O)[C@H](O)CO)cc2OC)ccc1O`, the Activity result is “Non-Toxic” in the series filed under Mus musculus; 105 µmol/L in [2]; 74.1 µmol/L in series [7]; 50.5 µmol/L in [10]; 29.9 µmol/L in series [16]. In addition, the half-maximal inhibitory concentration (IC50) in series [1] was 109 µM; in [3] it was 76.1 µM; in [9] it was above 100 µM; in series [15], 10.8 µM. The inhibition at 100 µM in series [4] was found to be 7%; in [11], 57.7%. For the same molecule, the inhibition at 10 µM in series [5] is 18.9%; in series [6] it was -0.5%. Also, the inhibition at 1 µM in [8] was -1.3%; in series [14] it was 3.1%. The inhibition at 50 µM in [12] came out at 37.2%; in series [13], 3.2%.
Regarding `CCO[C@H](c1ccc(O[C@@H](CO)[C@@H](O)c2ccc(O)c(OC)c2)c(OC)c1)[C@@H](CO)c1ccc(O)c(OC)c1`, the Activity entry in the series filed under Mus musculus was “Non-Toxic”; in [2], 134 µmol/L; in series [7] it was 96.8 µmol/L; in series [10], 62.7 µmol/L; in series [16], 38.6 µmol/L. Moreover, the IC50 in [1] was 79.6 µM; in series [3], above 100 µM; in [9] it was 66.4 µM; in [15] it was 7.1 µM. Moreover, the results for the inhibition at 100 µM in [4] and in series [11] were 62.6% and 29.2%, respectively. The inhibition at 10 µM was determined as 3.1% in series [5] and 18.2% in series [6]. The inhibition at 1 µM in series [8] was 4.7%; in series [14], -2.2%. Further, the results for the inhibition at 50 µM in series [12] and in [13] were 11.4% and 40.2%, respectively.
As for `CCO[C@H](c1ccc(O[C@@H](CO)[C@@H](OC)c2ccc(O)c(OC)c2)c(OC)c1)[C@H](CO)c1ccc(O)c(OC)c1`, the Activity result in the series filed under Mus musculus was “Non-Toxic”; in [2] it was 129 µmol/L; in series [7], 99.2 µmol/L; in [10], 66.3 µmol/L; in [16], 34.5 µmol/L. The IC50 is 81.6 µM in [1], above 100 µM in series [3], 80.5 µM in series [9] and 6.3 µM in series [15]. The figures for the inhibition at 100 µM in series [4] and in series [11] were 56.2% and 22.5%, respectively. In addition, the inhibition at 10 µM in [5] is 2.1%; in series [6], 16.1%. In addition, the inhibition at 1 µM was 2.5% in series [8] and 0.2% in series [14]. The inhibition at 50 µM in [12] worked out at 13.2%; in series [13], 37.2%.
